Experimental data reported in ChEMBL document CHEMBL4118197, “The discovery and preclinical evaluation of BMS-707035, a potent HIV-1 integrase strand transfer inhibitor” (Bioorg Med Chem Lett, 2018).
Values after ≈ are worked out from the molar mass of the structure shown.

Tests used:
[1] = Half-life in Sprague-Dawley rat at 0.87 mg/kg, iv; format: ADME, organism-based; details: in vivo
Procedure, shortened: (§1)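 Single IV (about 1 mg/kg) and oral (about 5 mg/kg) doses in rat, cynomolgus monkey and dog; CL, t1/2, Vss, Cmax, tmax, AUC and oral bioavailability F derived from plasma concentration-time data.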

[2] = Oral bioavailability in cynomolgus monkey at 5 mg/kg; format: ADME, organism-based, Macaca fascicularis; details: in vivo; procedure, shortened: as §1
[3] = target: T1, Nuclear receptor subfamily 1 group I member 2 (Homo sapiens, UniProt O75469); assay: Transactivation of human PXR; format: ADME
T1 sequence (O75469 whole entry): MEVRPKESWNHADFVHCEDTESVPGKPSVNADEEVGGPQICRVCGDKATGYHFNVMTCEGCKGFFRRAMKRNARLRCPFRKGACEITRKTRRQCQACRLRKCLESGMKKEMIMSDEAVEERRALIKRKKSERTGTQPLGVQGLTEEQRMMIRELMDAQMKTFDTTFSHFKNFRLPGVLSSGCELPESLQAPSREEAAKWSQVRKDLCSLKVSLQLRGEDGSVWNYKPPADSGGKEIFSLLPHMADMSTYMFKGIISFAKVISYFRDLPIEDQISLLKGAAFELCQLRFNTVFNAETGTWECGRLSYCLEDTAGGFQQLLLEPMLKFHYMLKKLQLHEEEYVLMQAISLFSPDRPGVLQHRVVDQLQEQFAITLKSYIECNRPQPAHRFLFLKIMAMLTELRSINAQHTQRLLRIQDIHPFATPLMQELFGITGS
Procedure, shortened: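 Human PXR transactivation assay, with potency reported as EC20A and EC60A values.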

[4] = Drug metabolism in cynomolgus monkey liver microsomes assessed as CYP-mediated metabolism by measuring compound half life; format: ADME, Macaca fascicularis
Procedure, shortened: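 Microsomal stability with NADPH (CYP-dependent) in rat, cynomolgus, dog and human microsomes; half-life in min.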

[5] = Permeability across apical to basolateral side in human Caco2 cells at 3 uM; format: ADME, cell-based; details: Caco-2, read-out: permeability
Procedure, shortened: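 Caco-2 monolayer permeability at 3 µM, apical-to-basolateral and basolateral-to-apical, reported in nm/sec.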

[6] = Protein binding in rat plasma; format: ADME, cell-free; details: read-out: PPB (converted)
[7] = Protein binding in cynomolgus monkey plasma; format: ADME, cell-free, Macaca fascicularis; details: read-out: PPB (converted)
[8] = Tmax in Sprague-Dawley rat at 4.4 mg/kg, po; format: ADME, organism-based; details: in vivo
[9] = Volume of distribution at steady state in Sprague-Dawley rat at 0.87 mg/kg, iv; format: ADME, organism-based; details: in vivo, read-out: Vdss
[10] = Volume of distribution at steady state in Beagle dog at 1 mg/kg, iv; format: ADME, organism-based, Canis lupus familiaris; details: in vivo, read-out: Vdss
[11] = Clearance in cynomolgus monkey at 1 mg/kg, iv; format: ADME, organism-based, Macaca fascicularis; details: in vivo; procedure, shortened: as §1
[12] = Cmax in Beagle dog at 5.2 mg/kg, po; format: ADME, organism-based, Canis lupus familiaris; parameters: dose 5.2 mg/kg, route oral; details: in vivo; procedure, shortened: as §1
Cytochrome P450 2D6 = Cytochrome P450 2D6 (Homo sapiens, UniProt P10635); assay: Inhibition of human CYP2D6; format: ADME
[13] = AUC in Sprague-Dawley rat at 4.4 mg/kg, po; format: ADME, organism-based; details: in vivo; procedure, shortened: as §1
[14] = Half-life in cynomolgus monkey at 1 mg/kg, iv; format: ADME, organism-based, Macaca fascicularis; details: in vivo; procedure, shortened: as §1
[15] = Volume of distribution at steady state in cynomolgus monkey at 1 mg/kg, iv; format: ADME, organism-based, Macaca fascicularis; details: in vivo, read-out: Vdss
Cytochrome P450 1A2 = target: T2, Cytochrome P450 1A2 (Homo sapiens, UniProt P05177); assay: Inhibition of human CYP1A2; format: ADME
T2 sequence (P05177 whole entry): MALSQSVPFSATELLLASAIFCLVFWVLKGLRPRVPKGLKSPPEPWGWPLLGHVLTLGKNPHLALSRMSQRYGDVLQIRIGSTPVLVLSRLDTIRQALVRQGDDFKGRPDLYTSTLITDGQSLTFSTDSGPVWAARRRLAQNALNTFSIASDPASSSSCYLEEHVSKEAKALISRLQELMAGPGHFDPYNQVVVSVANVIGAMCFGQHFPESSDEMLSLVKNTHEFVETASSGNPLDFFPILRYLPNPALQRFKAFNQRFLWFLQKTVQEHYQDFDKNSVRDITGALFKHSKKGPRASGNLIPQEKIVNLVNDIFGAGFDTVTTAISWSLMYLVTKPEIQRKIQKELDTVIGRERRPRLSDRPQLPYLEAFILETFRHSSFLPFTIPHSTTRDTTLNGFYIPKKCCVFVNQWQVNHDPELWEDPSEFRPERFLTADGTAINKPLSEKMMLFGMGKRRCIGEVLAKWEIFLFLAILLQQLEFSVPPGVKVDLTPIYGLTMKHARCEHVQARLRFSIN

[16] = Tmax in cynomolgus monkey at 5 mg/kg, po; format: ADME, organism-based, Macaca fascicularis; details: in vivo
[17] = Drug uptake in normal healthy human at 600 mg, po qd after 24 hrs; format: ADME, organism-based; details: in vivo, read-out: Drug uptake
Procedure, shortened: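 Healthy volunteers given 600 mg orally once daily; mean plasma concentration measured 24 h post-dose (C24h).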

[18] = AUC in Beagle dog at 5.2 mg/kg, po; format: ADME, organism-based, Canis lupus familiaris; details: in vivo; procedure, shortened: as §1
[19] = Cmax in Sprague-Dawley rat at 4.4 mg/kg, po; format: ADME, organism-based; parameters: dose 4.4 mg/kg, route oral; details: in vivo; procedure, shortened: as §1
[20] = Cmax in cynomolgus monkey at 5 mg/kg, po; format: ADME, organism-based, Macaca fascicularis; parameters: dose 5 mg/kg, route oral; details: in vivo; procedure, shortened: as §1
[21] = Cmax in dog in 12 month toxicology study; format: ADME, organism-based, Canis lupus familiaris; details: in vivo
Homo sapiens = assay: Toxicity in normal healthy human assessed as occurence of adverse events at 200 to 1200 mg, po, administered as single dose; format: organism-based; details: in vivo
Procedure, shortened: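 Human subjects received single oral doses of 200, 600, 800 or 1200 mg and were monitored for clinically significant adverse events.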

Cytochrome P450 2C9 = Cytochrome P450 2C9 (Homo sapiens, UniProt P11712); assay: Inhibition of human CYP2C9; format: ADME
HepG2 = assay: Cytotoxicity against human HepG2 cells; format: cell-based
[22] = Solubility of the compound at pH 8.5; format: physicochemical; details: buffer
[23] = Protein binding in human plasma; format: ADME, cell-free; details: read-out: PPB (converted)

Sequence of Cytochrome P450 2C9 (P11712 whole entry): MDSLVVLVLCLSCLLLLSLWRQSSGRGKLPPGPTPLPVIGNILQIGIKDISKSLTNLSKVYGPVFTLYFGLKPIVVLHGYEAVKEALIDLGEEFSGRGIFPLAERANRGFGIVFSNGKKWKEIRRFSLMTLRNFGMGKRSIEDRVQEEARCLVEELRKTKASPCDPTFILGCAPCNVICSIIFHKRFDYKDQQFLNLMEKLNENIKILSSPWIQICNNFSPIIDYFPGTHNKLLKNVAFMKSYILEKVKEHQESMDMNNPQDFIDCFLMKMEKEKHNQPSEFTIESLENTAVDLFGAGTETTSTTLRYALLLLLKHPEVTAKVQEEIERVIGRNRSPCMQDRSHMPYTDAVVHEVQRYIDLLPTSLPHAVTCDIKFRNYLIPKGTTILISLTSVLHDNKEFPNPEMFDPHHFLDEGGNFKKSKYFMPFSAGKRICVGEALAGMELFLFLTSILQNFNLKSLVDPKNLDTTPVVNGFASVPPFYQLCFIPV
Sequence of Cytochrome P450 2D6 (P10635 whole entry): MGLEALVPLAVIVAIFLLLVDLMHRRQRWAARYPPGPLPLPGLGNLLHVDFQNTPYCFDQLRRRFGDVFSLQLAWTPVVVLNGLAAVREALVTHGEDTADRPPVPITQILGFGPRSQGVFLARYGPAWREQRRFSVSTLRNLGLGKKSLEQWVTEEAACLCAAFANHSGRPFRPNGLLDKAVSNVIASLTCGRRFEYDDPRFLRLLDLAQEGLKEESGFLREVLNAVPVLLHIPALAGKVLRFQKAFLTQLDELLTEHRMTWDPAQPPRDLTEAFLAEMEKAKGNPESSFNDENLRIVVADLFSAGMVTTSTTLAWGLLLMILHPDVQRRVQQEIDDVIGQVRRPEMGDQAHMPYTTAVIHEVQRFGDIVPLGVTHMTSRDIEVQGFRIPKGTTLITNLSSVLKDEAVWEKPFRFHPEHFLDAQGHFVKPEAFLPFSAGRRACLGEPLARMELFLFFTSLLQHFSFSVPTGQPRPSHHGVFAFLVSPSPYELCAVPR

Q: Which results are given for `CC1(C)OCCn2c1nc(C(=O)NCc1ccc(F)cc1)c(O)c2=O`?
A: half-life [1]: 4 h; bioavailability [2]: 56%; EC50 [3]: > 50 µM; EC20 ([3]; human): > 50 µM; EC60 ([3]; human): > 50 µM; half-life [4]: 1.6 h; Papp A→B at 3 µM [5]: 33.4 ×10⁻⁶ cm/s; fraction unbound [6]: 0.063; fraction unbound [7]: 0.041; Tmax [8]: 0.25 h; Vd [9]: 0.86 L/kg; Vd [10]: 0.45 L/kg; clearance [11]: 6.8 mL/min/kg; Cmax [12]: 72.8 µM; IC50 (Cytochrome P450 2D6): > 40 µM; AUC [13]: 19.1 µM·h; half-life [14]: 6.5 h; Vd [15]: 0.87 L/kg; IC50 (Cytochrome P450 1A2): > 40 µM; Tmax [16]: 0.25 h; concentration at 24 h [17]: 340 ng/mL; AUC [18]: 162 µM·h; Cmax [19]: 4.51 µM; Cmax [20]: 6.12 µM; Cmax at 12 month [21]: ≥ 67000 ng/mL; Activity (Homo sapiens): Non-Toxic; IC50 (Cytochrome P450 2C9): > 40 µM; IC50 (HepG2): ≥ 45 µM; solubility [22]: 234 µg/mL (≈ 674 µM); fraction unbound [23]: 0.024
